PMC4186412 (Pharmacology Research & Perspectives, 2014)

What was measured:
[1] = system: Hh signaling mediated by Smo-M2; experiment: Luciferase reporter assay in NIH3T3-12Gli cells expressing Smo-M2-EYFP; format: cell-based, human
Smo-WT = Smo-WT (Homo sapiens, UniProt Q99835); experiment: Smo ciliary translocation assay, NIH3T3 cells expressing Smo-WT-EYFP; format: cell-based; conditions: Shh-N 20%, SAG 100 nmol/L
In short: (§1)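 NIH3T3 cells were transfected with pEYFP-Smo (WT or M2), selected in 500 μg/mL G418, and monoclonal clones were picked. Clones were treated with 0.1% DMSO, 20% Shh-N conditioned medium and/or 100 nmol/L SAG, with or without test compound. Smo-EYFP was imaged directly, cilia by acetylated α-tubulin immunofluorescence, nuclei by DAPI. At least two clones were used.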

[2] = system: Hh signaling mediated by Smo-WT; experiment: Luciferase reporter assay in NIH3T3-12Gli cells expressing Smo-WT-EYFP; format: cell-based, human
Hh signaling = experiment: Gli luciferase reporter assay in NIH3T3-12Gli cells; format: cell-based; conditions: for IC50: 36 h, read-out: IC50, Hh signaling induced by Shh-N conditioned medium (luciferase reporter)
[3] = system: Hh signaling mediated by Smo-DH; experiment: Luciferase reporter assay in NIH3T3-12Gli cells expressing Smo-DH-EYFP; format: cell-based, human; conditions: in the absence or presence of Shh-N
Ptch-1 = experiment: Quantitative real-time PCR, Ptch-1 mRNA; format: cell-based, mouse; conditions: NIH3T3-12Gli cell line, data not shown
In short: (§2)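 Total RNA is extracted with Trizol and quantified. cDNA is made with a PrimeScript reverse-transcription kit, then SYBR Green real-time PCR is run with mouse-specific primers and GAPDH as the reference gene. Relative expression is calculated by the 2(-ΔΔCt) method, with ΔCt = Ct of the target gene minus Ct of GAPDH.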

Smo-DH = Smo-DH (Homo sapiens, UniProt Q99835, D473H); experiment: BODIPY-cyclopamine binding competition, HEK293T cells expressing Smo-DH
Chain of Smo-DH (Q99835 28-787 D473H): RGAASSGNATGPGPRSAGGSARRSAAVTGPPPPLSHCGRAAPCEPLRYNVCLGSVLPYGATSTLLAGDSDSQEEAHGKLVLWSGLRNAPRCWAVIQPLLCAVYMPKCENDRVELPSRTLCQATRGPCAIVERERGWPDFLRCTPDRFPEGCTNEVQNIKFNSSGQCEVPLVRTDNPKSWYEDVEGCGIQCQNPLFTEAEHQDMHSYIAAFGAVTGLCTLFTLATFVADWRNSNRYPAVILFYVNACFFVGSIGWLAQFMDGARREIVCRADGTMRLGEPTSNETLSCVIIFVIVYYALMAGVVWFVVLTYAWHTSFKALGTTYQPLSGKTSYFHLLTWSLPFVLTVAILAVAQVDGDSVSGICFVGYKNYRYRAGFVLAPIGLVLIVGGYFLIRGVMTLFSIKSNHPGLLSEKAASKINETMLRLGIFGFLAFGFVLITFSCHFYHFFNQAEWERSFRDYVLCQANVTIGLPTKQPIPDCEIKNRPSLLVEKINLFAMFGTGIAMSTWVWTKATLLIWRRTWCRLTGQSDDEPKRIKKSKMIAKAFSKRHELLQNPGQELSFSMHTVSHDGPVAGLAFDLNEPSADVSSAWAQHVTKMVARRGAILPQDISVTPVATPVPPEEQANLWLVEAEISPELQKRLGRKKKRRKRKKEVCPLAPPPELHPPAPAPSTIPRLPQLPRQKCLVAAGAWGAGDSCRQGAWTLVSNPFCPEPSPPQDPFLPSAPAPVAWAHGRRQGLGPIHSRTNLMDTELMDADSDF

Smo-M2 = Smo-M2 (Homo sapiens, UniProt Q99835, W535L); experiment: Smo ciliary translocation assay, NIH3T3 cells expressing Smo-M2-EYFP; format: cell-based; conditions: Shh-N 20%, SAG 100 nmol/L
Chain of Smo-M2 (Q99835 28-787 W535L): as the sequence (Q99835 28-787 D473H) above, with H446D, W508L counted along it
In short: as §1

Gli-1 = experiment: Quantitative real-time PCR, Gli-1 mRNA; format: cell-based, mouse; conditions: NIH3T3-12Gli cells, 24 h; for Gli-1 transcription induced by Shh-N: presence of Shh-N
In short: as §2

NIH3T3-12Gli cells = experiment: Immunofluorescence of acetylated and detyrosinated tubulin of primary cilia; format: cell-based; conditions: Fig. S1
In short: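 Reporter NIH3T3 clone (NIH3T3-12Gli, stably carrying a Gli-responsive luciferase reporter) was exposed to test compounds or conditions. Primary cilia were co-immunostained with anti-detyrosinated (glu) tubulin and anti-acetylated α-tubulin antibodies, and nuclei were stained with DAPI. Cilia were imaged by fluorescence microscopy.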

NIH3T3 cells = experiment: Immunoblotting of acetylated α-tubulin and total histones; format: cell-based; conditions: 6 h treatment
Gli-2 = experiment: Quantitative real-time PCR, Gli-2 mRNA; format: cell-based, mouse; conditions: NIH3T3-12Gli cells, presence or absence of Shh-N, 24 h
In short: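 NIH3T3-12Gli cells are kept in either HEK293 control medium or Shh-N conditioned medium and treated in triplicate with test compound or DMSO control. RNA is extracted with Trizol, cDNA is made with a PrimeScript kit, and SYBR Green qPCR is run with mouse Gli-2 primers. Values are normalised to GAPDH and relative expression is derived by the 2(-ΔΔCt) method.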

Chain of Smo-WT (Q99835 28-787): as the sequence (Q99835 28-787 D473H) above, with H446D counted along it

Compound | Inhibition of Hh signaling mediated by Smo-M2 ([1]; in the absence of Shh-N) | Concentration that fully blocked Hh pathway, Smo-M2 ([1]; in the presence of Shh-N) | Suppression of Smo localization to primary cilium induced by Shh-N and SAG (Smo-WT) | Concentration that almost maximally blocked reporter activity ([2]; NIH3T3-12Gli cells expressing Smo-WT) | Inhibition of reporter activity of cells expressing Smo-WT-EYFP ([2]; in the absence of Shh-N) | IC50 (Hh signaling) | Inhibition of reporter activity in Smo-DH-transfected cells [3] | Expression of Ptch-1 induced by Shh-N (Ptch-1) | Inhibition of association of BODIPY-cyclopamine with Smo-DH / binding to Smo-DH (Smo-DH) | Effect on accumulation of Smo-M2 in cilia induced by Hh pathway stimulators (Smo-M2) | Gli-1 transcription induced by Shh-N (Gli-1) | Acetylation and detyrosination of primary cilia (NIH3T3-12Gli cells) | Block of reporter activity at 3 μmol/L (Hh signaling; 3 μmol/L) | Acetylation of total histones and α-tubulin (NIH3T3 cells) | Gli-2 transcription (Gli-2) | Gli-1 transcription, Hh pathway in off-state (Gli-1; absence of Shh-N)
CS(=O)(=O)c1ccc(C(=O)Nc2ccc(Cl)c(-c3ccccn3)c2)c(Cl)c1 [vismodegib] | significantly inhibited | > 10 µmol/L | effectively suppressed | 1 µmol/L | slightly but dose-dependently inhibited | 19.7 nM | no inhibition | effectively suppressed | inability to bind Smo-DH | did not inhibit | potently inhibited | – | – | – | – | –
O=C(CCCCCCC(=O)Nc1ccccc1)NO [vorinostat] | – | – | but not vorinostat | – | – | 670 nM | – | effectively suppressed | – | – | potently inhibited | downregulated the acetylation but not the detyrosination | almost completely blocked | effectively and dose dependently increased | significantly and dose-dependently suppressed | significantly increased
